Screening results deposited in PubChem by Johns Hopkins Ion Channel Center.
TRPC6 act = activates the mouse TRPC6 cation channel; Q61143; HEK293-TRPC6 membrane potential dye fluorescence; hits give high values; B-score at 10 µM; 310,000 tested, 0.13% active;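 active means B-score of the integrated fluorescence ratio above library mean plus 3 SD, and starting fluorescence ratio within library mean plus 5 SD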;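 further: higher score means more depolarization so channel activation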
TRPC4 block = TRPC4 (mouse) channel inhibition. 300,000 tested, 0.39% active. B-score at 10 µM. Q9QUQ5. HEK293 TRPC4beta/mu-opioid, DAMGO-evoked Fluo4 calcium flux; hits give low values;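 active means B-score over 3 SD under the library average, no early fluorescence shift, positive overall ratio signal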
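System: stable TRPC4beta/mu-opioid receptor HEK293 cells; Dosing: single-point compound dosing; Measured by: Fluo4 Ca2+ flux fluorescence; Read-out basis: per-well B score of integrated baseline-normalized Fluo4 ratio.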
Kir21 inh = blocks the mouse Kir2.1 inward-rectifier potassium channel | HEK293-Kir2.1, FluxOR thallium flux fluorescence; hits give low values | B-score at 10 µM | 310,000 tested, 0.85% active | AID 1672;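 active means fluorescence ratio B-score at or below minus 3 SD of library scores, with starting-brightness B-score within 2 SD, cut at about -4.2 in these data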;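 further: channel flux triggered by added potassium and thallium sulfate stimulus; B-score of peak minus minimum fluorescence over baseline after thallium stimulus; more negative B-score means stronger Kir2.1 block with less thallium influx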
Target sequence (P35561 whole entry, looked up): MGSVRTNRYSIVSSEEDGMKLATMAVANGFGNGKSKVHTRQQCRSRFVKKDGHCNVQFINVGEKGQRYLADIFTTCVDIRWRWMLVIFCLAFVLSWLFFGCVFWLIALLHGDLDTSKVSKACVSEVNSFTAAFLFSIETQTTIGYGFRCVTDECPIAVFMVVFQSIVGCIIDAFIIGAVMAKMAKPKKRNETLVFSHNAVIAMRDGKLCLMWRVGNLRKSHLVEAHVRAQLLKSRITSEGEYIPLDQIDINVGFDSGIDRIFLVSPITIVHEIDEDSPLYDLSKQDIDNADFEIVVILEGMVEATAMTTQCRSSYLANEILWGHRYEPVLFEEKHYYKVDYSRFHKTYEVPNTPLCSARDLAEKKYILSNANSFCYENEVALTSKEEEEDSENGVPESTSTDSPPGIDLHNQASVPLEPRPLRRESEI
TRPC4 potent = allosterically enhances the mouse TRPC4 cation channel | AID 2227 | HEK293 TRPC4beta/mu-opioid, DAMGO EC20, Fluo-4 Ca2+ flux; hits give high values | B-score at 10 µM | 310,000 tested, 0.42% active | Q9QUQ5;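 active means B-score of calcium response area above 5 SD of library B-scores, with initial fluorescence ratio within 5 SD of library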;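 further: B-score of integrated fluorescence ratio over time as area under calcium response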
TRPC6 inhibitor = blocks the mouse TRPC6 cation channel | B-score at 10 µM | 310,000 tested, 1.1% active | Q61143 | HEK293-TRPC6, membrane potential dye, ACh-evoked depolarization; hits give low values;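 active means B-score under library mean minus 3 SD, initial fluorescence not abnormally high, positive integrated signal ratio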;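 further: B-score derived from integrated fluorescence ratio over the kinetic read; more negative B-score means stronger inhibition of depolarization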
TRPC4 act = opens the mouse TRPC4 cation channel | Q9QUQ5 | HEK293 TRPC4beta/mu-opioid, Fluo4 calcium fluorescence; hits give high values | B-score at 10 µM | 310,000 tested, 0.49% active;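 active means B-score above 5 SD of library B-scores, and initial fluorescence ratio not above library mean plus 5 SD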;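 further: positive B-score marks a calcium rise read as TRPC4 activation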
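Assay system – TRPC4beta and mu-opioid receptor HEK293 stable cells · Measured by – Fluo4 fluorescence, kinetic · Schedule – dye loading 45 min room temperature, 110 s kinetic read · Read-out – B-scored integrated calcium fluorescence ratio · Controls – buffer and maximal DAMGO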
Active calls of the source: *. Compounds with a hit are over-represented: about 3% of the library has one in this group of screens.

COC(=O)C1=C(C)N(Cc2ccccc2)C(=NCC(C)C)N[C@H]1c1ccccc1 was read as TRPC6 act inactive, TRPC4 block inactive, Kir21 inh -8.2*, TRPC4 potent inactive, TRPC6 inhibitor inactive and TRPC4 act inactive.
COc1ccc(CNCc2cccc(OC)c2OC)cc1Br was read as TRPC6 act inactive, TRPC4 block inactive, Kir21 inh -5*, TRPC4 potent inactive, TRPC6 inhibitor inactive and TRPC4 act inactive.
For COc1ccc(-c2cc(C(F)(F)F)nc(SCCC(=O)Nc3cc(C)on3)n2)cc1 the results were TRPC6 act inactive, TRPC4 block inactive, Kir21 inh 0.33, TRPC4 potent inactive, TRPC6 inhibitor inactive and TRPC4 act inactive.
Cc1cnc(C(=O)OCC(=O)NCc2ccc3c(c2)OCO3)cn1 was read as TRPC6 act inactive, TRPC4 block inactive, Kir21 inh -0.04, TRPC4 potent inactive, TRPC6 inhibitor inactive and TRPC4 act inactive.
For CCOc1cc(/C=N/O)cc(Br)c1OCc1ccc(Cl)cc1 the results were TRPC6 act inactive, TRPC4 block inactive, Kir21 inh 0.03, TRPC4 potent inactive, TRPC6 inhibitor inactive and TRPC4 act inactive.
For CCCCCc1ccc(OCCCC[n+]2cccc(C)c2)c(CCCCC)c1 the results were TRPC6 act inactive, TRPC4 block inactive, Kir21 inh -5.1*, TRPC4 potent inactive, TRPC6 inhibitor inactive and TRPC4 act inactive.
For CN1CCN(C(=O)c2cccn(Cc3c(Cl)cccc3Cl)c2=O)CC1 the results were TRPC6 act inactive, TRPC4 block inactive, Kir21 inh 1.4, TRPC4 potent inactive, TRPC6 inhibitor inactive and TRPC4 act 184*.
Screening COc1cccc(CN2CCNC(=O)C2CC(=O)NCCOc2cccnc2)c1 (stereo unspecified) returned TRPC6 act inactive, TRPC4 block inactive, Kir21 inh -0.7, TRPC4 potent inactive, TRPC6 inhibitor inactive and TRPC4 act inactive.
Screening Cc1cccc(CN2CCCC(C(=O)c3ccc4c5c(cccc35)CC4)C2)n1 (stereo unspecified) returned TRPC6 act inactive, TRPC4 block inactive, Kir21 inh -4.2*, TRPC4 potent inactive, TRPC6 inhibitor inactive and TRPC4 act inactive.
For O=[N+]([O-])/C=C/c1cn(Cc2ccc(Cl)cc2)c2ccccc12 the results were TRPC6 act inactive, TRPC4 block inactive, Kir21 inh -5.7*, TRPC4 potent inactive, TRPC6 inhibitor inactive and TRPC4 act inactive.
Cc1ccc(C(C)C)c(OCC(=O)NCC(c2cccs2)N2CCOCC2)c1 (stereo unspecified) was read as TRPC6 act inactive, TRPC4 block inactive, Kir21 inh -6.2*, TRPC4 potent inactive, TRPC6 inhibitor inactive and TRPC4 act inactive.
`CCOc1cc(/C=C2\COc3ccccc3C2=O)ccc1OCC(=O)N(C)C` gave TRPC6 act inactive, TRPC4 block inactive, Kir21 inh -4.3*, TRPC4 potent inactive, TRPC6 inhibitor inactive and TRPC4 act inactive.
O=C(/C=C/c1ccccc1)NC1CC2CCCC(C1)N2Cc1ccccc1 (stereo unspecified) was read as TRPC6 act inactive, TRPC4 block inactive, Kir21 inh 0.67, TRPC4 potent inactive, TRPC6 inhibitor inactive and TRPC4 act inactive.
Screening CCOc1ccc(NS(=O)(=O)c2ccc(C(=O)N3CCCC(C)C3)cc2)cc1 (stereo unspecified) returned TRPC6 act inactive, TRPC4 block inactive, Kir21 inh 0.76, TRPC4 potent inactive, TRPC6 inhibitor inactive and TRPC4 act 54*.
COc1ccc(C(=O)Nc2c(Cl)cc(Cl)cc2C(=O)N2CCOCC2)cc1 was read as TRPC6 act inactive, TRPC4 block inactive, Kir21 inh -0.02, TRPC4 potent inactive, TRPC6 inhibitor inactive and TRPC4 act inactive.
`Cc1ccc(NC(=O)CN2CCN(Cc3ccccc3)CC2)cc1Cl` gave TRPC6 act inactive, TRPC4 block inactive, Kir21 inh -1.9, TRPC4 potent inactive, TRPC6 inhibitor inactive and TRPC4 act inactive.
Screening COc1ccccc1CNCC(c1ccccc1)c1ccccc1 returned TRPC6 act inactive, TRPC4 block -6*, Kir21 inh -8.5*, TRPC4 potent inactive, TRPC6 inhibitor inactive and TRPC4 act inactive.
`COc1ccccc1C(=O)OCc1nc(N)nc(Nc2ccccc2C)n1` gave TRPC6 act inactive, TRPC4 block inactive, Kir21 inh -5.2*, TRPC4 potent inactive, TRPC6 inhibitor inactive and TRPC4 act inactive.
`CC1(C)[C@@H](O)CC[C@]2(C)C3C(O)C=C4[C@H]5C[C@@](C)(C(=O)O)CC[C@]5(C)CC[C@]4(C)[C@]3(C)CC[C@@H]12` (stereo partly specified) gave TRPC6 act inactive, TRPC4 block -6*, Kir21 inh 2.5, TRPC4 potent inactive, TRPC6 inhibitor inactive and TRPC4 act 210*.
For Cc1ccc(/C(O)=C2/C(=O)C(=O)N(CC(=O)O)C2c2ccc([N+](=O)[O-])cc2)cc1 (stereo unspecified) the results were TRPC6 act inactive, TRPC4 block inactive, Kir21 inh 0.01, TRPC4 potent inactive, TRPC6 inhibitor inactive and TRPC4 act inactive.
`CCC(Oc1ccccc1)C(=O)Nc1ccccc1N1CCCCC1` (stereo unspecified) gave TRPC6 act inactive, TRPC4 block inactive, Kir21 inh -0.15, TRPC4 potent inactive, TRPC6 inhibitor inactive and TRPC4 act inactive.
For Cc1cc(C)n(-c2nc(NCCC(C)C)c3c4c(sc3n2)COC(C)(C)C4)n1 the results were TRPC6 act inactive, TRPC4 block inactive, Kir21 inh 1.6, TRPC4 potent inactive, TRPC6 inhibitor inactive and TRPC4 act inactive.
CCOc1ccc(S(=O)(=O)N2CCC(C(=O)NCCN3CCOCC3)CC2)cc1C was read as TRPC6 act inactive, TRPC4 block inactive, Kir21 inh 0.7, TRPC4 potent inactive, TRPC6 inhibitor inactive and TRPC4 act inactive.
For CCCCNCCOc1ccccc1-c1ccccc1 the results were TRPC6 act inactive, TRPC4 block -6*, Kir21 inh -4.4*, TRPC4 potent inactive, TRPC6 inhibitor inactive and TRPC4 act inactive.
For CNC(=O)COc1ccc(S(=O)(=O)N2CCCC2)cc1 the results were TRPC6 act inactive, TRPC4 block inactive, Kir21 inh -0.53, TRPC4 potent inactive, TRPC6 inhibitor inactive and TRPC4 act inactive.
Cc1ccc(S(=O)(=O)NC(C(=O)Oc2cc3oc(=O)cc(C)c3cc2Cl)C(C)C)cc1 (stereo unspecified) was read as TRPC6 act inactive, TRPC4 block inactive, Kir21 inh 2.8, TRPC4 potent 15*, TRPC6 inhibitor inactive and TRPC4 act inactive.
COc1ccc(CN2CCCC2C(=O)Nc2ccc(OC)c(OC)c2)cc1OC (stereo unspecified) was read as TRPC6 act inactive, TRPC4 block inactive, Kir21 inh -0.77, TRPC4 potent inactive, TRPC6 inhibitor -5.7* and TRPC4 act inactive.
